What follows are compounds tested against T1, Diacylglycerol lipase-alpha (Homo sapiens, UniProt Q9Y4D2) (assay: Inhibition of full-length human DAGLalpha expressed in HEK293T cell membranes using para-nitrophenylbutyrate by colorimetric assay).
T1 sequence (Q9Y4D2 whole entry): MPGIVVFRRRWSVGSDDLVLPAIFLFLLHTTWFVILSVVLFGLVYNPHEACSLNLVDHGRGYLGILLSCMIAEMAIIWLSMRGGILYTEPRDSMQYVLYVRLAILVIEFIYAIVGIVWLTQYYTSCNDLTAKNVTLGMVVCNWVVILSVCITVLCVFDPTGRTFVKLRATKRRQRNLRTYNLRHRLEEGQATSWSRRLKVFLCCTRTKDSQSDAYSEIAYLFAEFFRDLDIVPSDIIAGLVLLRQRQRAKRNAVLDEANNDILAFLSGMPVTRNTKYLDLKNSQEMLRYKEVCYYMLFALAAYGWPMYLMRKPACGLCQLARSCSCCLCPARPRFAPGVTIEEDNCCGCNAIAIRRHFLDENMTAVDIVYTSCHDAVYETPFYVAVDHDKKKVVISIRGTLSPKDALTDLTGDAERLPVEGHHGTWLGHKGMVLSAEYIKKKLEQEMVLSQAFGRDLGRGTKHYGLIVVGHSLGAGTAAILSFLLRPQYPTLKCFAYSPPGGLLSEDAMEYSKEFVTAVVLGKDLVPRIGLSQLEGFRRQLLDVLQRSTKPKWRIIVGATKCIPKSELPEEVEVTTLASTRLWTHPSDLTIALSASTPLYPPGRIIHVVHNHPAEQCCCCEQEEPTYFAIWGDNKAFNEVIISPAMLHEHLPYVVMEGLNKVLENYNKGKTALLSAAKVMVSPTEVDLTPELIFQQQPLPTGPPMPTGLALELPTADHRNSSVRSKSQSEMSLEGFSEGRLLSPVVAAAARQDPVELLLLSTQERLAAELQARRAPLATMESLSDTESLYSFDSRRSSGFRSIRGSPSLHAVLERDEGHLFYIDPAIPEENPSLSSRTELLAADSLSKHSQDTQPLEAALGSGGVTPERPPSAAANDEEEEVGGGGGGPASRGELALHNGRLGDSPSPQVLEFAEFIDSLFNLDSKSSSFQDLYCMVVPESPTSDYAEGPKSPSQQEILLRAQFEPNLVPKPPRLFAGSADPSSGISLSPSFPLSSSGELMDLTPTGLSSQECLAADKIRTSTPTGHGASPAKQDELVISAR
Assay type: cell-based, HEK-293T
In short: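 Membranes from HEK293T cells transiently transfected with full-length human DAGL-α (pcDNA3.1; PEI transfection, harvested at 72 h), diluted to 0.05 μg/μL final protein in 50 mM HEPES pH 7.2. Screen at 10 μM in duplicate; dose response by 10-fold serial dilution.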

SMILES | IC50
O=C(CCCCc1ccccc1)c1nc2ncccc2o1 | 204 nM
O=C(CCCCCc1ccccc1)c1nc2c(F)cccc2o1 | 117 nM
O=C(CCCCCCc1ccccc1)c1noc(-c2ccco2)n1 | > 10000 nM
CCCCCCCCCC(=O)c1nc2ncccc2o1 | 74.1 nM
O=C(CCCCCCc1ccccc1)c1nc(-c2ccncc2)co1 | > 10000 nM

Results, then the compound that gave them:

IC50 | SMILES
631 nM | COC(=O)c1coc(C(=O)CCCCCCc2ccccc2)n1
2400 nM | O=C(CCCCCCc1ccccc1)c1nc(Cl)co1
> 10000 nM | CSc1coc(C(=O)CCCCCCc2ccccc2)n1
479 nM | CC(C)(C)C(=O)c1coc(C(=O)CCCCCCc2ccccc2)n1
> 10000 nM | COC(=O)c1nnc(C(=O)CCCCCCc2ccccc2)s1
123 nM | CC(=O)c1coc(C(=O)CCCCCCc2ccccc2)n1
> 10000 nM | O=C(CCCCCCc1ccccc1)c1ncc(-c2cccs2)s1

From ChEMBL document CHEMBL3751702, “Comprehensive Analysis of Structure-Activity Relationships of α-Ketoheterocycles as sn-1-Diacylglycerol Lipase α Inhibitors” (J Med Chem, 2015)
